Laboratory results from ChEMBL document CHEMBL2429762, “Structure-activity relationship study of indole-2-carboxamides identifies a potent allosteric modulator for the cannabinoid receptor 1 (CB1)” (J Med Chem, 2013).
Values belong to the compound of their own block, whether it stands above or below them. The source made the active and inactive calls. No cut-off for these calls is given here.

Assays:
[1] = target: Cannabinoid receptor 1 (Homo sapiens) (UniProt P21554); test: Antagonist activity CB1 receptor (unknown origin) expressed in HEK293 cell membranes assessed as inhibition of CP55,940-induced [35S]GTPgammaS binding after 60 mins by liquid scintillation counting analysis; type: functional
Method in brief: (§1)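 Wild-type CB1 HEK293 membranes (7.5 μg) were incubated 60 min at 30 °C in 50 mM Tris-HCl pH 7.4, 3 mM MgCl2, 0.2 mM EGTA, 100 mM NaCl, 0.1% BSA, 10 μM GDP and 0.1 nM [35S]GTPγS. CP55,940 was given at ≥9 concentrations (100 pM–100 μM), with or without modulator. Nonspecific binding was taken with 10 μM GTPγS. Samples were filtered and counted by scintillation. Runs were in duplicate, ≥3 experiments.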

[2] = target: Cannabinoid receptor 1 (Homo sapiens) (UniProt P21554); test: Positive allosteric modulation of CB1 receptor (unknown origin) expressed in HEK293 cell membranes assessed as stimulation of [3H]CP55,940 binding after 60 mins by liquid scintillation counting analysis
Method in brief: (§2)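 Nonspecific binding was taken with 1 μM unlabeled CP55,940. Samples were filtered on GF/C and counted by scintillation. Runs were in duplicate, ≥3 experiments. α and KB came from nonlinear regression to the allosteric ternary complex model, with [A] and KA fixed.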

[3] = target: Cannabinoid receptor 1 (Homo sapiens) (UniProt P21554); test: Antagonist activity CB1 receptor (unknown origin) expressed in HEK293 cell membranes assessed as inhibition of CP55,940-induced [35S]GTPgammaS binding at 3.2 uM after 60 mins by liquid scintillation counting analysis relative to control; type: functional; method in brief: as §1
[4] = target: Cannabinoid receptor 1 (Homo sapiens) (UniProt P21554); test: Antagonist activity CB1 receptor (unknown origin) expressed in HEK293 cell membranes assessed as inhibition of CP55,940-induced [35S]GTPgammaS binding at 10 uM after 60 mins by liquid scintillation counting analysis relative to control; type: functional; method in brief: as §1
[5] = target: Cannabinoid receptor 1 (Homo sapiens) (UniProt P21554); test: Allosteric modulation of CB1 receptor (unknown origin) expressed in HEK293 cell membranes assessed as stimulation of [3H]CP55,940 binding up to 32 uM after 60 mins by liquid scintillation counting analysis; method in brief: as §2
[6] = target: Cannabinoid receptor 1 (Homo sapiens) (UniProt P21554); test: Antagonist activity CB1 receptor (unknown origin) expressed in HEK293 cell membranes assessed as inhibition of [35S]GTPgammaS binding after 60 mins by liquid scintillation counting analysis; type: functional
Method in brief: (§3)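 Basal [35S]GTPγS binding was measured with no orthosteric agonist on wild-type CB1 HEK293 membranes (7.5 μg), 60 min at 30 °C. Buffer was Tris pH 7.4 with MgCl2, EGTA, NaCl and BSA, plus 5 μM GDP and 0.1 nM [35S]GTPγS, and modulator added. Nonspecific binding was taken with 10 μM GTPγS. Mock-transfected membranes gave the non-CB1 binding. Samples were filtered and counted by scintillation. Runs were in duplicate, ≥3 experiments; one-way ANOVA with Bonferroni test was applied.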

[7] = target: Cannabinoid receptor 1 (Homo sapiens) (UniProt P21554); test: Antagonist activity CB1 receptor (unknown origin) expressed in HEK293 cell membranes assessed as inhibition of CP55,940-induced [35S]GTPgammaS binding at 1 uM after 60 mins by liquid scintillation counting analysis relative to control; type: functional; method in brief: as §1
[8] = target: Cannabinoid receptor 1 (Homo sapiens) (UniProt P21554); test: Antagonist activity CB1 receptor (unknown origin) expressed in HEK293 cell membranes assessed as inhibition of CP55,940-induced [35S]GTPgammaS binding at 0.1 uM after 60 mins by liquid scintillation counting analysis (reference value: […] +/- […] fmol/mg); type: functional
[9] = target: Cannabinoid receptor 1 (Homo sapiens) (UniProt P21554); test: Antagonist activity CB1 receptor (unknown origin) expressed in HEK293 cell membranes assessed as inhibition of [35S]GTPgammaS binding at 10 uM after 60 mins by liquid scintillation counting analysis; type: functional; method in brief: as §3

Sequence of Cannabinoid receptor 1 (Homo sapiens) (P21554 whole entry): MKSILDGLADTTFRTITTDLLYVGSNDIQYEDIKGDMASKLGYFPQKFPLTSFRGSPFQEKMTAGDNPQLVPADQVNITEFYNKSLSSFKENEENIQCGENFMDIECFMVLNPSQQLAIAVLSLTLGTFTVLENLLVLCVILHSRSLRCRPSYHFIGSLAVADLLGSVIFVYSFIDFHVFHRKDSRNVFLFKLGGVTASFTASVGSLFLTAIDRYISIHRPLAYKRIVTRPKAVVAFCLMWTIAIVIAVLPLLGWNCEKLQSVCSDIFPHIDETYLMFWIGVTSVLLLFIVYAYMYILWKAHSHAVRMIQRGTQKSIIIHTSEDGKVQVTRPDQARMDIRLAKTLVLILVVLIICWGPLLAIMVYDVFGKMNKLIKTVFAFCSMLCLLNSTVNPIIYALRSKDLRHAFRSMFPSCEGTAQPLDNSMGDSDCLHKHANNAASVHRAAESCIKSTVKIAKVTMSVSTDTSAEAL

Compound: O=C(NCCc1ccc(N2CCCCC2)cc1)c1cc2cc(Cl)ccc2o1
Activity [5]: inactive

Compound: CCCCCc1c(C(=O)NCCc2ccc(N(C)C)cc2)[nH]c2ccc(Cl)cc12
inhibition [6]: Dose-dependent effect | inhibition [1]: Dose-dependent effect | Kb [2]: 167 nM | Emax [7]: 36 fmol/mg | Emax [8]: 53.4 fmol/mg | inhibition [9]: Active

Compound: CCCCCc1c(C(=O)NCc2ccc(N3CCCCC3)cc2)[nH]c2ccc(Cl)cc12
Activity [5]: inactive

Compound: CN(C)c1ccc(CCNC(=O)c2cc3cc(Cl)ccc3o2)cc1
Activity [5]: inactive

Compound: CCCCCCCCCc1c(C(=O)NCCc2ccc(N3CCCCC3)cc2)[nH]c2ccc(Cl)cc12
inhibition [1]: Dose-dependent effect | Kb [2]: 260 nM | Emax [3]: 61.4 fmol/mg | inhibition [4]: Active

Compound: CCCCCc1c(C(=O)NC(CO)Cc2ccc(N(C)C)cc2)[nH]c2ccc(Cl)cc12 (stereo not given)
Kb [2]: 1020 nM

Compound: CCc1c(C(=O)NCCc2ccc(N(C)C)cc2)[nH]c2ccc(Cl)cc12
Kb [2]: 207 nM

Compound: CCc1c(C(=O)NCCc2ccc(N(C)C)cc2)oc2ccc(Cl)cc12
Kb [2]: 627 nM

Compound: O=C(NCCc1ccc(N2CCCCC2)cc1)c1[nH]c2ccc(Cl)cc2c1-c1ccccc1
Activity [5]: inactive

Compound: CCCCCCCc1c(C(=O)NCCc2ccc(N3CCCCC3)cc2)[nH]c2ccc(Cl)cc12
Kb [2]: 651 nM

Compound: CCc1c(C(=O)NCCc2ccc(N3CCCCC3)cc2)[nH]c2ccc(Cl)cc12
Kb [2]: 217 nM

Results, then the compound that gave them:

inhibition [1]: Dose-dependent effect | Kb [2]: 2590 nM | Emax [3]: 59.5 fmol/mg | inhibition [4]: Active
Compound: CCc1c(C(=O)NCCc2ccc(N3CCCCC3)cc2)oc2ccc(Cl)cc12

Kb [2]: 2340 nM
Compound: CCCCCc1c(C(=O)NCCc2ccc(Oc3ccccc3)cc2)[nH]c2ccc(Cl)cc12

Kb [2]: 1070 nM
Compound: O=C(NCCc1ccc(N2CCCCC2)cc1)c1[nH]c2ccc(Cl)cc2c1Cc1ccccc1

inhibition [1]: Dose-dependent effect | Kb [2]: 508 nM | Emax [3]: 58.2 fmol/mg | inhibition [4]: Active
Compound: CCCCCc1c(C(=O)NCCc2ccc(N3CCOCC3)cc2)[nH]c2ccc(Cl)cc12

Kb [2]: 2410 nM
Compound: O=C(NCCc1ccc(N2CCCCC2)cc1)c1[nH]c2ccc(Cl)cc2c1CC1CCCCC1
